Results pooled from the literature.
Lines come from different studies, so protocols differ.

SMILES | tested on | assay | system | conditions | measurement | value
CCOC(=O)c1c(NC(=O)CNC(C)C)sc2c1CCCCC2 |  |  | male mouse, plasma | intraperitoneal, 100 mg/kg, single dose | MRT(0-inf) | 247 min
c1ccc2c(c1)[I+]c1ccccc1-2 | HepG2 | cell growth or viability, ATP luminescence |  | 72 h | CC50 | 1.28 µM
CC(C)[C@]12O[C@H]1[C@@H]1O[C@]13[C@]1(O[C@H]1C[C@H]1C4=C(CC[C@@]13C)C(=O)OC4)[C@@H]2O |  |  | SCID mouse, plasma | intravenous, 0.6 mg/kg | MRT | 28.8 min
CC(=O)c1c(C)c2cnc(Nc3ccc(C4CCN(CCS(C)(=O)=O)CC4)cn3)nc2n(C2CCCC2)c1=O |  | metabolic stability | human, liver microsomes |  | half-life | 28.6 min
CC[C@H](C)[C@H](NC(=O)[C@H](Cc1ccccc1)NC(=O)[C@H](CCC(=O)O)NC(=O)[C@H](CCCCN)NC(=O)[C@H](C)NC(=O)[C@H](C)NC(=O)[C@H](CCC(N)=O)NC(=O)CNC(=O)[C@H](CCC(=O)O)NC(=O)[C@H](CC(C)C)NC(=O)[C@H](Cc1ccc(O)cc1)NC(=O)[C@H](CO)NC(=O)[C@H](CO)NC(=O)[C@@H](NC(=O)[C@H](CC(=O)O)NC(=O)[C@H](CO)NC(=O)[C@@H](NC(=O)[C@H](Cc1ccccc1)NC(=O)[C@@H](NC(=O)CNC(=O)[C@H](CCC(=O)O)NC(=O)[C@H](C)NC(=O)N(N)Cc1c[nH]cn1)[C@@H](C)O)[C@@H](C)O)C(C)C)C(=O)N[C@@H](C)C(=O)N[C@@H](Cc1c[nH]c2ccccc12)C(=O)N[C@@H](CC(C)C)C(=O)N[C@H](C(=O)N[C@@H](CCCNC(=N)N)C(=O)NCC(=O)N[C@@H](CCCNC(=N)N)C(=O)NCC(=O)O)C(C)C |  |  | male CD-1 mouse, plasma | intravenous, 1 mg/kg, single dose | MRT | 8.4 min
Cc1[nH]c(C)c(S(=O)(=O)Nc2ccc(S(F)(F)(F)(F)F)c(Cl)c2)c1C(=O)N1CCC(F)(F)C1 |  | metabolic stability | human, liver microsomes |  | half-life | 13 min
COc1ccc(NC(=O)N2CCCCN3[C@H](CN(C)C)[C@H](c4ccc(C#Cc5ccccc5)cc4)[C@@H]3C2)cc1 | HepG2 | cell growth or viability, ATP luminescence |  | 72 h | CC50 | 6.08 µM
CC(C)(C)[C@H](NC(=O)C(F)(F)F)C(=O)N1C[C@H]2[C@@H]([C@H]1C(=O)N[C@H](C#N)C[C@@H]1CCNC1=O)C2(C)C | Huh-7 | cell growth or viability |  |  | CC50 | > 100 µM
CC(C)=CCC[C@](C)(O[C@@H]1O[C@H](CO)[C@@H](O)[C@H](O)[C@H]1O)[C@H]1CC[C@]2(C)[C@@H]1[C@H](O)C[C@@H]1[C@@]3(C)CC[C@H](O)C(C)(C)[C@@H]3CC[C@]12C |  |  | mouse, plasma | intravenous, 2 mg/kg | MRT | 510 min
N#C[C@@]1(n2ccc(N)nc2=O)O[C@H](CO)[C@@H](O)[C@H]1O | Huh-7 | cell growth or viability |  |  | CC50 | 99.5 µM
CC(C)CC(=O)OC[C@H]1O[C@@](C#N)(c2ccc3c(N)ncnn23)[C@H](O)[C@@H]1O |  | metabolic stability | human, plasma | 5 µM | half-life | 7.93 min
